Sampled rows, rich in hits. Any-hit rate of the full collection: about 2.5%.
ABHD5-PLIN5 inh: ABHD5-PLIN5 interaction inhibitors, primary screen, cell lysate, split luciferase complementation, luminescence. Perilipin-5 (Homo sapiens) + 1-acylglycerol-3-phosphate O-acyltransferase ABHD5 (Homo …. Split G. princeps luciferase complementation, 4 h. inhibition, % at 4 µM. actives 0.78% (n = 360,000). AID 602281, 2012;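 active = inhibition above the mean inhibition across every tested compound plus 3 SD, cut at about 22% in these data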
Arrestin-AP2 inh: inhibitors of beta-arrestin/AP2 binding, primary screen, biochemical, GPCR trafficking, flow cytometry; AID 504490, 2011; beta-arrestin 1 C-terminal peptide binding to AP2 beta2-adaptin appendage (human); FITC-arrestin peptide / GST-AP2 beads; AP2 beta2 appendage carries R879A mutation; actives 0.31% (n = 340,000); inhibition, % at 10 µM;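 active = inhibition above a set limit, near 3 SD of compounds lacking own fluorescence, cut at about 54% in these data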
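System: GST-tagged AP2 beta2-adaptin appendage (R879A) on 4 µm glutathione beads / Reagent: FITC-arrestin peptide, 50 nM / Detection: HyperCyt-sampled flow cytometry, FL1 channel, ex 488/em 535 nm / Timing: 12 min plus 1 h, RT / Buffer or medium: PBS plus Tween 20 (0.05%) and BSA (0.1%)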
B2AR ag: beta2AR agonists driving receptor internalization, primary screen, cell-based, FAP fluorogen, flow cytometry; Beta-2 adrenergic receptor (Homo sapiens), P07550; Am2.2-beta2AR cells; response, % (no concentration beside the values); actives 0.43% (n = 340,000); AID 504454, 2011;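 active = response above a set limit, near 3 SD of response in nonfluorescent compounds, cut at about 42% in these data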
Rin1-Abl PPI inh: inhibitors of Rin1-Abl protein binding, primary screen, biochemical, TR-FRET; Tyrosine-protein kinase ABL1 (Homo sapiens) + Ras and Rab interactor 1 (Homo sapiens), …; inhibition, % at 7.35 µM; actives 0.4% (n = 360,000); AID 588664, 2011; in the data active = inhibition above about 5%, passing the limit was not always enough
MBD2 DNA inh: inhibitors of MBD2 binding to methylated DNA, primary screen, biochemical, TR-FRET, DNA-binding domain, human; inhibition, % at 4.4 µM; Methyl-CpG-binding domain protein 2 (Homo sapiens), Q9UBB5; actives 0.31% (n = 370,000); MBD2 binding to methylated oligonucleotide; in the data active = inhibition above about 13%
UHRF1 MBD2 ctr: UHRF1 methylated DNA binding inhibitors, primary screen, counter-screen for MBD2 inhibitor project, biochemical, TR-FRET, human UHRF1, single concentration | UHRF1 binding to methylated oligo | inhibition, % at 4.4 µM | actives 0.75% (n = 370,000); in the data active = inhibition above about 21%;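 also: UHRF1 SRA domain binding a hemimethylated CpG hairpin DNA probe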
Arr AP2 CP1: inhibitors of arrestin peptide binding to AP2, confirmation, biochemical, cherry pick 1, flow cytometry beads; shares compounds with Arrestin-AP2 inh; GST-AP2 beads, FITC arrestin peptide binding; GST-fused beta2-adaptin appendage, R879A mutant; inhibition, % at 10 µM; actives 2% (n = 1,300);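 active = inhibition above a set limit, roughly 3 SD of non-fluorescent compound noise, cut at about 38% in these data; inactive = inhibition at or below that limit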;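 also: loss of bead fluorescence from 50 nM FITC arrestin peptide bound to appendage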
Target sequence (P63010 whole entry, looked up, the tested form may be a part, one chain of several): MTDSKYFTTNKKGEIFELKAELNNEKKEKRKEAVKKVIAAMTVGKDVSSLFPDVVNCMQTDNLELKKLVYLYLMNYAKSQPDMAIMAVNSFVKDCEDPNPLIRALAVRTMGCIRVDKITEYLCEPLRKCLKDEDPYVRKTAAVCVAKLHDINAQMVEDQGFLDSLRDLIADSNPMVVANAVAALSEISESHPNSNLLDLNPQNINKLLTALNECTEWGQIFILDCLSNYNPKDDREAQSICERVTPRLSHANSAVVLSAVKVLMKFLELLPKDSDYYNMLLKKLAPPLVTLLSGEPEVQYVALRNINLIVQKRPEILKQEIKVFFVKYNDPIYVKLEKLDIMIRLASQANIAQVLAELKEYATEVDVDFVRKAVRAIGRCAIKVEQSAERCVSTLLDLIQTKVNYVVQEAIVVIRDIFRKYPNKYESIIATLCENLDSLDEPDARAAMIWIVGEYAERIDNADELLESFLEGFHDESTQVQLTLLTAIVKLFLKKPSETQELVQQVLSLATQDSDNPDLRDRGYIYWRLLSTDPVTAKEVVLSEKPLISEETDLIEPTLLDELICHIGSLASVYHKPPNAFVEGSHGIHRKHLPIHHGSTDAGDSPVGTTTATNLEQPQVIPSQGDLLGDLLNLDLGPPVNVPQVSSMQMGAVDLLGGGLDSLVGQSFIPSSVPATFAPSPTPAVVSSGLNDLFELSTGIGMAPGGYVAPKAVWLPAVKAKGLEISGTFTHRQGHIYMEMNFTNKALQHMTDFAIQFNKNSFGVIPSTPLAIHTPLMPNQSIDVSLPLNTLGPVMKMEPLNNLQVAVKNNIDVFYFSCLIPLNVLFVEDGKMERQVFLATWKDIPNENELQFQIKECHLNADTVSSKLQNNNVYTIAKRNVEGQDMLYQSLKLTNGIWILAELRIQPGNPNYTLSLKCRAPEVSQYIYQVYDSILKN
GST-FITC bead: GST-fluorescein capture on glutathione beads, confirmation, artefact control for arrestin-AP2 inhibitor project, biochemical, cherry pick 1, flow cytometry. inhibition, % at 10 µM. actives 2% (n = 1,300). GST-fluorescein binding to GSH beads, fluorescence, counter-screen. shares compounds with Arrestin-AP2 inh;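 active = inhibition above 50%, about 3 SD of the inhibition seen with non-fluorescent compounds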;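 also: fluorescein maleimide labelled GST captured on 4 micron glutathione beads; higher means more loss of bead fluorescence from quenching or blocked binding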
Hits are given with their value; i = inactive; nt = no result given.

SMILES	ABHD5-PLIN5 inh	Arrestin-AP2 inh	B2AR ag	Rin1-Abl PPI inh	MBD2 DNA inh	UHRF1 MBD2 ctr	Arr AP2 CP1	GST-FITC bead
O=S(=O)(c1cnc(Cl)c(Cl)c1)N1CCc2ccccc21	i	i	i	i	i	i	nt	nt
C[n+]1c(/C=C/c2ccc(O)cc2)ccc2ccccc21	i	i	i	i	i	i	nt	nt
Cc1cc(NC(=O)c2cc(-c3ccc(C)s3)nc3ccccc23)no1	i	103.4	i	i	i	i	i	i
O=C(NCC1CCCO1)c1cc(-c2ccccc2)nc2ccc(Br)cc12 (stereo not drawn)	i	54.0	i	i	i	i	i	i
CCN(CC(=O)Nc1ccc(NC(C)=O)cc1)C(=O)CCN1C(=O)c2cccc([N+](=O)[O-])c2C1=O	i	63.9	i	i	i	i	i	i
CCOc1ccc(-c2cc(C(=O)OC)c3n(c2=O)CCC3)cc1	nt	nt	nt	nt	i	i	nt	nt
COc1ccc(-c2nnn3c2Cn2c4ccccc4c(=O)n2[C@@H](C)C3)cc1	nt	nt	nt	nt	i	i	nt	nt
CCOC(=O)c1sc2ncn(CC(=O)Nc3cc(C)on3)c(=O)c2c1C	i	63.1	i	i	i	i	i	i
O=c1c2cc3cc4c(cc3nc2ncn1Cc1cccnc1)OCO4	nt	nt	nt	nt	i	i	nt	nt
CCCCn1c(=N)n(CCOc2ccc(C)cc2)c2ccccc21	i	72.8	i	i	i	i	i	i
Cc1cccc(N2C(=O)CC(Sc3ncn[nH]3)C2=O)c1 (stereo not drawn)	i	i	i	i	i	i	nt	nt
CCC(=O)N1CCc2cc(Br)c(S(=O)(=O)NCCCN(CC)Cc3ccccc3)cc21	nt	nt	nt	nt	i	i	nt	nt
C#CCCN([C@H](C(=O)OC)C(C)CC)S(=O)(=O)c1ccccc1Br (stereo partly drawn)	nt	nt	nt	nt	i	i	nt	nt
O=C(CCS(=O)(=O)c1ccccc1)Nc1ccc(F)cc1F	nt	nt	nt	nt	i	i	nt	nt
Nc1c(C(=O)NC2CC2)sc2nc3c(c(-c4ccco4)c12)CC/C3=C/c1ccco1	i	54.8	i	12.9	nt	nt	i	i
Cc1onc(-c2ccccc2Cl)c1C(=O)NC(=S)Nc1ccccc1F	i	i	i	i	i	i	nt	nt
COc1ccc(NC(=O)Nc2cnccn2)cc1	i	i	i	i	i	i	i	i
C[C@@H]1CN([C@H](C)CO)S(=O)(=O)c2ccc(C#Cc3ccccc3)cc2O[C@@H]1CN(C)C(=O)CN(C)C	i	nt	nt	i	i	i	nt	nt
Cc1cccc(C)c1NC(=S)Nc1ccc(F)cc1	i	57.5	i	i	i	i	i	i
Cc1cccc(C)c1NC(=O)C(c1ccccc1)n1c(=O)c(-c2ccccc2)nc2ccccc21 (stereo not drawn)	i	nt	nt	nt	i	i	nt	nt
O=C(/C=C/c1ccc(O)c(O)c1)c1ccccc1O	i	i	i	i	i	i	nt	nt
CCC[C@H]1[C@@H](O)CC[C@@]23CCCN2C(=O)CCC[C@@H]13	nt	nt	nt	nt	i	i	nt	nt
NC(=O)CC(NC(=O)c1cccc(Br)c1)c1ccc(N2CCC(Br)CC2)c([N+](=O)[O-])c1 (stereo not drawn)	i	i	i	i	i	i	nt	nt
CNC(=O)[C@@H]1CC=C[C@@H]2CCN(c3ccccc3)C(=O)[C@@H]21	nt	nt	nt	nt	i	i	nt	nt
COc1cc(NS(=O)(=O)c2ccc(C)cc2)c2ncccc2c1	i	i	i	i	i	i	nt	nt
SMILES	ABHD5-PLIN5 inh	Arrestin-AP2 inh	B2AR ag	Rin1-Abl PPI inh	MBD2 DNA inh	UHRF1 MBD2 ctr	Arr AP2 CP1	GST-FITC bead
C#CCOCCOCCOCCNc1nc(N2CCN(C(=O)[C@H](CCC(=O)O)n3cc(C(N)CO)nn3)CC2)nc(N2CCN(C(=O)[C@H](Cc3cc4ccccc4[nH]3)n3cc(C(N)[C@H](C)CC)nn3)CC2)n1 (stereo partly drawn)	i	i	i	i	nt	nt	nt	nt
Cc1ccc(CN2C(=O)CCC2C(=O)NCCCN2CCC(C)CC2)cc1 (stereo not drawn)	i	i	i	i	i	i	i	i
O=C(Nc1ccc(C(=O)N2CCN(c3ccncc3)CC2)cc1)c1ccc(Br)o1	i	nt	nt	nt	i	i	nt	nt
Cc1ccnc(SCc2cc(=O)c(OC(=O)c3ccc(C#N)cc3)co2)n1	nt	nt	nt	nt	i	i	nt	nt
O=C(Nc1cccc(F)c1)Nc1cnccn1	i	i	i	i	i	i	i	i
COC(=O)C1=C(C(C)=O)C(c2ccc(C(=O)OC)cc2)n2nnnc2N1 (stereo not drawn)	i	99.7	i	i	i	i	i	i
CCOC(=O)C1=C(COC(=O)CCOc2ccc(OCC)cc2)NC(=O)NC1C (stereo not drawn)	i	i	i	i	i	i	i	i
CCOC(=O)C1=C(COC(=O)CC(C)c2ccccc2)NC(=O)NC1C (stereo not drawn)	i	i	i	i	i	i	i	i
COCCn1c2nc(=O)n(-c3ccccc3)c(=O)c-2nc2ccccc21	i	nt	nt	i	i	i	nt	nt
O=C(CCCN1C(=O)/C(=C\c2ccco2)SC1=S)Nc1ccc2ccccc2c1	i	i	i	i	i	i	nt	nt
COC(=O)c1nc2ccc(N3CCOCC3)cc2c(C)c1C(=O)OC	i	57.3	i	i	i	i	i	i
CSC1=N/C(=C\c2ccc(Br)o2)C(=O)S1	i	i	i	i	i	i	nt	nt
CCCCCCN1C=C/C(=C\C=C(C#N)C#N)c2ccccc21	i	74.8	i	i	i	i	i	i
Cn1nc(C(=O)Nc2ccccc2)c2c1-c1ccccc1S(=O)(=O)C2	i	58.4	i	i	i	i	i	i
O=C(Nc1cccc(S(=O)(=O)N2CCCCC2)c1)c1cc(=O)[nH]c2ccccc12	i	i	i	i	i	i	i	i
COc1ccc(-c2cc(C(F)F)n3ncc(C(=O)N4CCN(C)CC4)c3n2)cc1	i	i	i	i	i	i	nt	nt
O=S(=O)(CCc1nc2ccccc2o1)c1ccc(Cl)c(Cl)c1	i	90.9	i	i	i	i	i	i
Cc1cc(SCC(=O)NC(=O)NCc2ccco2)nc2ccccc12	i	i	i	i	i	i	nt	nt
Cc1ccc(CN2C(=O)CCC2C(=O)NCCCN2CCOCC2)cc1 (stereo not drawn)	i	91.8	i	i	i	i	i	i

High-throughput results deposited in PubChem by several laboratories.
